Measured values as given in ChEMBL document CHEMBL1130822, “Synthesis and biological evaluation of new tetrahydronaphthalene derivatives as thromboxane receptor antagonists” (Bioorg Med Chem Lett, 1998).

Columns and labels:
Cavia porcellus = organism: Cavia porcellus; assay: Compound was tested for inhibition of U-46,619 induced increase in tracheal pressure of guinea pigs; type: functional, Trachea; conditions: for ED50: Cavia porcellus, Trachea, read-out: ID50
Summary of the method: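 Compound given i.v. to guinea pigs; tracheal pressure rise evoked with U46619 by the Konzett–Rossler technique; ID50 expressed in μg/kg.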

Homo sapiens = organism: Homo sapiens; assay: Compound was tested for inhibition of U-46,619 induced aggregation of human platelets; type: functional
Summary of the method: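 Human platelet-rich plasma aggregated with the TP-receptor agonist U46619, with and without compound; inhibition of aggregation measured and IC50 expressed in μM.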

Oryctolagus cuniculus = organism: Oryctolagus cuniculus; assay: Compound was tested for inhibition of U-46,619 induced contraction of isolated rabbit saphenous vein; type: functional; conditions: for Kb: Oryctolagus cuniculus, Saphenous vein, read-out: pA2 (converted)
Summary of the method: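 Isolated rabbit saphenous vein rings contracted with increasing U46619 concentrations in the absence or presence of compound; antagonism quantified as pA2 values.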

Compound | ID50 (Cavia porcellus) [mg/kg] | IC50 (Homo sapiens) [nM] | pA2 (Oryctolagus cuniculus) | ED50 (Cavia porcellus) [mg/kg] | IC50 (Homo sapiens; Homo sapiens) [nM] | Kb (Oryctolagus cuniculus) [nM]
Cc1ccc2c(c1CCC(=O)O)CCC(NS(=O)(=O)c1ccc(Cl)cc1)C2 (stereo in doubt) | 0.035 | 230 |  |  |  | 
Cc1ccc2c(c1CCC(=O)O)CCC(NS(=O)(=O)c1ccc(Cl)cc1)C2 (stereo in doubt; 2a) | 0.031 | 330 | 8.9 |  |  | 
Cc1ccc2c(c1CCC(=O)O)CCC(NS(=O)(=O)c1ccc(Cl)cc1)C2 (stereo in doubt; 2a (l)) | 0.015 | 780 | 8.2 |  |  | 
O=C(O)CC/C=C\C[C@@H]1CO[C@H](c2ccccc2Cl)O[C@@H]1c1ccccc1O |  |  |  | 0.0007 | 13 | 2.51
O=C(O)CCn1c2c(c3ccccc31)CC(NS(=O)(=O)c1ccc(F)cc1)CC2 (single isomer, unassigned) [RAMATROBAN] |  |  |  | 0.017 | 380 | 12.6
